This note sets out measurements from ChEMBL document CHEMBL2163221, “Discovery of a potential anti-ischemic stroke agent: 3-pentylbenzo[c]thiophen-1(3H)-one” (J Med Chem, 2012).

Test [1] has as its system Platelet. Nature of the test: Inhibition of arachidonic acid-induced platelet aggregation in rabbit platelet rich plasma by Born's turbidimetric method. In kind it is functional. The conditions noted are these: Oryctolagus cuniculus. In short, it runs like this:
(§1)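 Rabbit carotid blood in 3.8% sodium citrate (9:1); PRP by 500g spin for 10 min, PPP by a further 3000g spin for 10 min. PRP was preincubated in duplicate for 5 min at 37 °C with vehicle or agent (0.1, 0.2, 0.4, 0.8, 1.6 mM). Aggregation was triggered by ADP (10 μM final) or AA (1 mM), and maximal light transmission was read within 5 min, within 3 h of collection. Inhibition % = 100 × (1 − treated/control); IC50 was calculated.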

Test [2] deals with Platelet. In words: Inhibition of adenosine diphosphate-induced platelet aggregation in rabbit platelet rich plasma by Born's turbidimetric method. In kind it is functional. The following applies: Oryctolagus cuniculus. The gist of the method: as §1
Test [3] deals with Rattus norvegicus. Nature of the test: Anticerebral ischemic activity in Sprague-Dawley rat middle cerebral artery occlusion model assessed as reduction in infarct size in brain at 80 mg/kg, ig for 7 consecutive days by TTC assay. In kind it is functional. The following applies: route intragastric. The arrangement: scale not given: the % may be the effect or the level left. In short, it runs like this:
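SD rats, chloral hydrate 350 mg/kg ip anaesthesia; right MCA occluded 2 h by silicone-tipped 4-0 nylon filament via ECA into ICA (>80% CBF drop by laser Doppler, 37 ± 0.5 °C), then reperfusion. Dosed in normal saline orally daily 7 days before ischemia. At 24 h, 2-mm coronal slices stained 2% TTC 30 min 37 °C; infarct area as % of whole brain; n = 6.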

Test [4] relates to Rattus norvegicus. In words: Anticerebral ischemic activity in Sprague-Dawley rat middle cerebral artery occlusion model assessed as reduction in neurological deficit score at 80 mg/kg, ig for 7 consecutive days by Longa's method. Also on record: scale not given: the % may be the effect or the level left. The class given is functional. The conditions noted are these: route intragastric. In short, it runs like this:
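SD rats were dosed orally in normal saline for 7 days before ischemia (n = 12/group). They were anesthetized ip with 350 mg/kg chloral hydrate and given MCAO with a silicone-tipped 4-0 nylon suture for 2 h, then reperfusion. Occlusion was confirmed as >80% CBF drop by laser Doppler, with core temperature held at 37 °C. Deficits were scored blinded by modified Longa's method 24 h after reperfusion.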

Test [5] deals with Rattus norvegicus. Nature of the test: Antithrombotic activity in Sprague-Dawley rat arteriovenous shunt model assessed as reduction of thrombus wet weight at 80 mg/kg, po qd for 5 consecutive days. In kind it is functional. The arrangement: scale not given: the % may be the effect or the level left. The gist of the method: (§2)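 Male SD rats were dosed by gavage in saline daily for 5 days (n = 12/group). An A-V shunt linked the right carotid artery to the left jugular vein: a saline-filled 14 cm polyethylene tube holding 6 cm of four braided silk threads. After 15 min of flow, the threads were weighed wet, then dried 6 h at room temperature and reweighed, less the pre-experiment thread weight.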

For test [6], the system named is PC-12. In words: Antioxidant activity in rat PC12 cells assessed as inhibition of hydroxyl radical-induced cytotoxicity at 10 uM treated for 2 hrs prior to H2O2/Fe+ challenge measured after 1 hr by MTT assay (reference value: 61.95%). The class given is functional. Also on record: scale not given: the % may be the effect or the level left. (In general: Tetrazolium dyes change colour on reduction, which living cells bring about.)

For test [7], the system named is Rattus norvegicus. Nature of the test: Antioxidant activity in Sprague-Dawley rat middle cerebral artery occlusion model assessed as increase in superoxide dismutase activity at 80 mg/kg, ig for 7 consecutive days. The class given is functional. The following applies: route intragastric. The gist of the method:
(§3)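 Rats pretreated orally in saline for 7 days underwent 2 h MCAO with reperfusion. At 24 h brains were removed, rinsed in cold 0.9% saline, blotted and stored at −70 °C. After protein quantification, GSH, SOD activity and MDA were measured with commercial kits; n = 12/group.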

The test system of test [8] is Platelet. Nature of the test: Inhibition of adenosine diphosphate-induced platelet aggregation in rabbit platelet rich plasma at 0.1 mM by Born's turbidimetric method. The class given is functional. The conditions noted are these: Oryctolagus cuniculus. The gist of the method:
as §1

Test [9] relates to Rattus norvegicus. In words: Antioxidant activity in Sprague-Dawley rat middle cerebral artery occlusion model assessed as decrease in malondialdehyde level in brain at 80 mg/kg, ig for 7 consecutive days. Also on record: scale not given: the % may be the effect or the level left. In kind it is functional. The conditions noted are these: route intragastric. In short, it runs like this:
as §3

In test [10] the test system is Platelet. Nature of the test: Inhibition of arachidonic acid-induced platelet aggregation in rabbit platelet rich plasma at 0.1 mM by Born's turbidimetric method. The following applies: Oryctolagus cuniculus. The class given is functional. The gist of the method: as §1
For test [11], the system named is Plasma. Nature of the test: Anticoagulant activity in rabbit plasma assessed as length of activated partial thromboplastin time. The following applies: Oryctolagus cuniculus. The class given is functional, cell-free.
Test [12] deals with PC-12. In words: Antioxidant activity in rat PC12 cells assessed as inhibition of hydrogen peroxide induced cytotoxicity at 10 uM treated for 2 hrs prior to H2O2 challenge measured after 1 hr by MTT assay (reference value: 52.45%). The class given is functional. Also on record: scale not given: the % may be the effect or the level left.
In test [13] the test system is Rattus norvegicus. In words: Antioxidant activity in Sprague-Dawley rat middle cerebral artery occlusion model assessed as increase in glutathione level in brain at 80 mg/kg, ig for 7 consecutive days. The class given is functional. The following applies: route intragastric. The gist of the method: as §3
Test [14] has as its system Rattus norvegicus. Nature of the test: Anticerebral ischemic activity in Sprague-Dawley rat middle cerebral artery occlusion model assessed as reduction of water content in brain at 80 mg/kg, ig for 7 consecutive days. The class given is functional, organism-based. The arrangement: dose 80 mg/kg. In short, it runs like this:
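Rats given oral saline-vehicle pretreatment for 7 days underwent 2 h suture MCAO plus reperfusion. At 24 h the animals were decapitated and brains weighed wet, then dried at 105 °C for 24 h. Water % = (wet − dry)/wet × 100; n = 6/group.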

In test [15] the test system is Rattus norvegicus. Nature of the test: Antithrombotic activity in Sprague-Dawley rat arteriovenous shunt model assessed as reduction of thrombus dry weight at 80 mg/kg, po qd for 5 consecutive days. The class given is functional. Also on record: scale not given: the % may be the effect or the level left. The gist of the method:
as §2

Broadly, the IC50 is the concentration at which inhibition is half-maximal. By inhibition is commonly meant the change of the read-out against control, counted positive when it falls.

Activity calls are given as the source filed them. The rule behind the calls is not given here.

Take `O=C1SC(Cc2ccccc2)c2ccccc21` (racemic): the IC50 in [1] and in test [2] was over 1000 µM each time.

For `CCCCCCCC1SC(=O)c2ccccc21` (racemic), the values for the IC50 in [1] and in [2] were over 1000 µM and 720 µM, respectively.

For the molecule `CCCC1SC(=O)c2ccccc21` (racemic), the IC50 is 400 µM in [1] and over 1000 µM in test [2].

As to `CCCCC1OC(=O)c2ccccc21` (racemic) [RAC-3-N-BUTYLPHTHALIDE], the Activity in test [3] is 40.04%; in test [4] it was 31.47%; in [5] it was 23.58%; in test [6], 73.05%; in test [7] it was 33.61%; in test [9], 25.73%. Besides, the Activity came to 68.05% in [12], 40.83% in [13] and 26.9% in test [15]. In addition, the IC50 is 480 µM in test [1] and over 1000 µM in [2]. The inhibition at 100 µM came to 9.5% in [8] and 17.4% in [10]. Further, the result in test [11] and in [14] was inactive.

Regarding `CCCCC1SC(=O)c2ccccc21` (racemic), the values for the IC50 in test [1] and in [2] were 350 µM and over 1000 µM, respectively.
